In PMC2860672 (Biochemistry, 2010):
In brackets after ≈: the same amount, converted by molar mass. Read-outs that look alike come from different tables or passages of the source.

What was measured:
[1] = system: Nc1ccc(C(=O)O)c(O)c1; experiment: purified protein, by the assay type; settings: other: 25°C, pH 7.8, the other substrates fixed and saturating
[2] = system: O=C(O)c1cccc(O)c1O; experiment: purified protein, by the assay type; settings: other: 25°C, pH 7.8, the other substrates fixed and saturating
[3] = system: O=C(O)c1cccc(O)c1; experiment: purified protein, by the assay type; settings: other: 25°C, pH 7.8, the other substrates fixed and saturating
[4] = target: T1, EntE (Escherichia coli, UniProt P10378); assay type: biochemical
In short: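 Stopped-flow coupled assay (myokinase/pyruvate kinase/LDH, NADH at 340 nm) in 100 mM HEPES pH 7.8, 10 mM MgCl2, 25°C. […] Bisubstrate adenylate analogues were varied. Equal volumes were mixed with 16 nM EntE and followed for 4 min. The first 20 s were discarded. Five traces were averaged per concentration and fitted to a slow-onset equation; kobs was plotted against inhibitor concentration.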

[5] = target: T1, EntE; experiment: ITC of Sal-AMS and DHB-AMS with EntE; assay type: binding
[6] = target: EntE (dihydroxybenzoate-AMP ligase) (Escherichia coli, UniProt P10378); settings: for Km / kcat: pH 7.8
[7] = target: T1, EntE; experiment: Dead-end inhibition of EntE by AMPCPP, coupled assay; assay type: biochemical; settings: holo-EntB-ArCP 4 μM
[8] = target: T1, EntE; settings: competitive ligand in displacement ITC; cited from earlier work
[9] = system: M. tuberculosis; settings: cited from earlier work
[10] = target: T1, EntE; experiment: ITC of DHB binding to free EntE
In short: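 DHB binding was run by ITC at 25°C in 50 mM HEPES pH 7.8, 10 mM MgCl2. EntE was dialysed against this buffer and ligand was prepared in the dialysate. EntE concentration came from ε280 = 58 790 M⁻¹ cm⁻¹ and DHB by weight. 50 μM EntE in the cell; 1 mM DHB injected 5 μL every 230 s.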

[11] = 25°C, the other substrates fixed and saturating

T1 sequence (P10378 whole entry): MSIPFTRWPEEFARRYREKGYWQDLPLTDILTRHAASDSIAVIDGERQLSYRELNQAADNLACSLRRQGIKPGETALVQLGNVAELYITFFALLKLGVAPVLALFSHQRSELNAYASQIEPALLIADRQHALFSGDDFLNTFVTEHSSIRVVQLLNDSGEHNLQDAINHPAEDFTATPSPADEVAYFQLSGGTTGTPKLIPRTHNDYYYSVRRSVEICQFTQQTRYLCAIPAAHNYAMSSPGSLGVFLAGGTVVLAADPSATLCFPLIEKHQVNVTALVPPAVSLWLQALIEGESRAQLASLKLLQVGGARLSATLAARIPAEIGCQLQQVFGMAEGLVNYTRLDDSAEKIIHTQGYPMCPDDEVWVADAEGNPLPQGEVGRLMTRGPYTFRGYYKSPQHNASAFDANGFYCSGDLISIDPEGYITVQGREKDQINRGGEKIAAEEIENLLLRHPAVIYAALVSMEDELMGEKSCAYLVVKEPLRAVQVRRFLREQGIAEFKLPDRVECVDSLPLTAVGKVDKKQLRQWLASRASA
Chain of EntE (dihydroxybenzoate-AMP ligase) (P10378 whole entry): as above

EntE (dihydroxybenzoate-AMP ligase) (Escherichia coli K-12)
Km [1]: 3100 ± 300 µM | Km [2]: 2.5 ± 0.3 µM | kcat/Km [2]: 880000 M⁻¹ s⁻¹ | Km [3]: 70 ± 8 µM | kcat [3]: 0.3 ± 0.01 s⁻¹ | kcat/Km [3]: 4600 M⁻¹ s⁻¹

Nc1ncnc2c1ncn2[C@@H]1O[C@H](COS(=O)(=O)NC(=O)c2cccc(O)c2O)[C@@H](O)[C@H]1O [DHB-AMS, 5′-O-[N-(2,3-dihydroxybenzoyl)sulfamoyl]adenosine]
Ki [4]: 3.8 nM | type of inhibition ([4]; time-courses of product formation): slow-onset tight-binding inhibitors | TΔS ([5]; 293 K, calculated from eq 11): -0.4 kcal/mol | −ΔG ([5]; 293 K, calculated from eq 11): 15.0 kcal/mol | fold lower KD than Sal-AMS ([5]; ITC): 10 fold | Kd ([5]; KA, displacement ITC with 200 mM salicylic acid, 293 K, pH 8.0): 0.00627 nM | Kd ([5]; KD, displacement ITC with salicylic acid, KD = 1/KA, 20°C): 0.0075 nM | n (number of binding sites per monomer) ([5]; displacement ITC): 1.12 ± 0.03 | −ΔH ([5]; stoichiometric titration at high c, 293 K): 15.4 kcal/mol

Nc1ccc(C(=O)O)cc1 [4-aminobenzoic acid]
substrate activity for the EntE reaction ([6]; tested as substrate in the coupled assay): no activity was observed

Nc1ncnc2c1ncn2C1OC(COP(=O)(O)CP(=O)(O)OP(=O)(O)O)C(O)C1O (stereo not drawn) [AMPCPP, α, β-methyleneadenosine 5′-triphosphate]
inhibition pattern versus ATP ([7]; varied ATP, saturating DHB (80 μM)): competitive inhibition | inhibition pattern versus DHB ([7]; varied DHB, saturating ATP (5 mM)): uncompetitive inhibition

CC(C)(CO)[C@@H](O)C(=O)NCCC(=O)NCCS [D-pantetheine]
Km [6, 11]: 34200 ± 2000 µM | kcat [6, 11]: 0.9 ± 0.1 s⁻¹

O=C(O)c1ccccc1O [salicylic acid]
Km [6, 11]: 70 ± 4 µM | kcat [6]: 0.8 ± 0.1 s⁻¹ | KA^B [8]: 4740 M⁻¹

NNC(=O)c1ccncc1 [isoniazid]
MIC99 [9]: 0.18 µM (≈ 0.0247 µg/mL)

O=C(O)c1cccc(O)c1O [DHB, 2,3-dihydroxybenzoic acid]
Kd [10]: 8700 nM | n ([10]; one-set of sites model): 0.824 ± 0.00512 | KA ([10]; one-set of sites model, 25°C): 115000 ± 2800 M⁻¹ | ΔH ([10]; one-set of sites model, 25°C): -16.5 ± 0.14 kcal/mol | ΔS ([10]; one-set of sites model, 25°C): −32.2 cal mol^−1 K ^−1
